Results: ChEMBL document CHEMBL1124344, “5-Piperazinylalkyl-2(3H)-oxazolones with neuroleptic activity” (J Med Chem, 1989)

How the values were obtained:
[1] = Lethal dose in mice (LD50) following i.p. dosing; assay type: toxicity, organism-based; conditions: mouse, in vivo, ip
Procedure, shortened: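 Acute toxicity tested in mice by the intraperitoneal route. LD50 is the dose killing 50% of treated mice, computed by Finney probit analysis; values are approximate.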

Rattus norvegicus [2] = assay: Antagonistic activity against apomorphine-induced stereotypy in rats, by administering perorally at a dose of 100 mg/kg; assay type: functional; conditions: route oral
Procedure, shortened: (§1)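 Male rats fasted overnight and given oral doses in arabic gum suspension (10 mL/kg) 1 h, or 1 and 5 h, before challenge. Apomorphine 3 mg/kg iv, with stereotypy observed 20 min later. ED50 is the dose inhibiting stereotypy in 50% of rats, per Janssen's method. Parenthetical entries give the maximal dose and percent activity.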

Mus musculus [3] = assay: Inhibition of spontaneous motor activity in mice, by administering perorally at a dose of 100 mg/kg; assay type: functional; conditions: route oral
Procedure, shortened: (§2)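 Mice fasted overnight, then dosed orally with compound (weighed as base) suspended in arabic gum, 10 mL/kg, with vehicle controls; 1 h pretreatment for screening tests, 1 or 5 h for others. Groups of five; locomotor activity counted 10 min in photocell activity cage, at least two groups per dose. ED50 = dose giving 50% inhibition versus controls, by probit analysis.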

Rattus norvegicus [4] = assay: Activity to evoke catalepsy in rats, by administering perorally at a dose of 100 mg/kg; assay type: functional; conditions: route oral, read-out: Inhibition
Procedure, shortened: (§3)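 Rats fasted overnight and given oral doses in arabic gum suspension (10 mL/kg), 1 h before screening or 1 and 5 h before profile testing. Forelegs placed on a horizontal bar 7 cm high, three times at 5-min intervals. Immobility of at least 15 s counts as catalepsy. ED50 is the dose giving catalepsy in 50% of rats, by probit analysis. Parenthetical entries give the maximal dose and percent activity.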

Mus musculus [5] = assay: Antagonistic activity against amphetamine-induced Hypermobility in mice, by administering perorally at a dose of 100 mg/kg; assay type: functional; conditions: route oral
Procedure, shortened: (§4)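 Male mice in groups of five, fasted overnight, given oral drug in arabic gum suspension (10 mL/kg) 1 or 5 h ahead. Amphetamine 4 mg/kg ip given 30 min after drug. Ten minutes later locomotion is recorded for 15 min in a photocell actophotometer. ED50 is 50% reduction versus control hypermotility, by probit analysis. Parenthetical entries give the maximal dose and percent activity.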

Mus musculus [6] = assay: Inhibition of spontaneous motor activity in mice, by administering perorally; assay type: functional; conditions: po
Procedure, shortened: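 Mice in groups of five were dosed orally with gum arabic suspensions at 10 mL/kg after an overnight fast, with a vehicle control group. Locomotion was counted for 10 min in a photocell activity cage, in at least two groups per dose. ED50, by probit analysis, is the dose giving 50% inhibition against controls.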

Mus musculus [7] = assay: Inhibition of amphetamine-induced hypermobility in mice following p.o. administration.; assay type: functional; conditions: po
Procedure, shortened: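 Compounds were given orally to male mice (gum arabic suspension, 10 mL/kg, fasted) in groups of five. Amphetamine 4 mg/kg ip followed 30 min later. After another 10 min, motility was recorded for 15 min with a photocell actophotometer. ED50, by probit analysis, is the dose giving 50% reduction against controls.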

Rattus norvegicus [8] = assay: Antagonistic activity against apomorphine-induced stereotypy in rats, by administering perorally; assay type: functional; conditions: po; procedure, shortened: as §1
Rattus norvegicus [9] = assay: Activity to evoke catalepsy in rats, by administering perorally at a dose of 200 mg/kg; assay type: functional; conditions: route oral; procedure, shortened: as §3
Mus musculus [10] = assay: Inhibition of spontaneous motor activity in mice, by administering perorally at a dose of 125 mg/kg; assay type: functional; conditions: route oral; procedure, shortened: as §2
Rattus norvegicus [11] = assay: Activity to evoke catalepsy in rats, by administering perorally at a dose of 150 mg/kg; assay type: functional; conditions: route oral; procedure, shortened: as §3
Rattus norvegicus [12] = assay: Antagonistic activity against apomorphine-induced stereotypy in rats, by administering perorally at a dose of 150 mg/kg; assay type: functional; conditions: route oral; procedure, shortened: as §1
Rattus norvegicus [13] = assay: Activity to evoke catalepsy in rats, by administering perorally at a dose of 50 mg/kg; assay type: functional; conditions: route oral; procedure, shortened: as §3
Rattus norvegicus [14] = assay: Antagonistic activity against apomorphine-induced stereotypy in rats, by administering perorally at a dose of 50 mg/kg; assay type: functional; conditions: route oral; procedure, shortened: as §1
Rattus norvegicus [15] = assay: Activity to evoke catalepsy in rats, by administering perorally; assay type: functional; conditions: po; procedure, shortened: as §3
Rattus norvegicus [16] = assay: Antagonistic activity against apomorphine-induced stereotypy in rats, by administering perorally at a dose of 200 mg/kg; assay type: functional; conditions: route oral; procedure, shortened: as §1
Rattus norvegicus [17] = assay: Activity to evoke catalepsy in rats, by administering perorally at a dose of 70 mg/kg; assay type: functional; conditions: route oral; procedure, shortened: as §3
Rattus norvegicus [18] = assay: Activity to evoke catalepsy in rats, by administering perorally at a dose of 40 mg/kg; assay type: functional; conditions: route oral; procedure, shortened: as §3
Mus musculus [19] = assay: Antagonistic activity against amphetamine-induced Hypermobility in mice, by administering perorally at a dose of 10 mg/kg; assay type: functional; conditions: route oral; procedure, shortened: as §4
Rattus norvegicus [20] = assay: Antagonistic activity against apomorphine-induced stereotypy in rats, by administering perorally at a dose of 40 mg/kg; assay type: functional; conditions: route oral; procedure, shortened: as §1

Structure (SMILES)	LD50 [1] [mg/kg]	inhibition in vivo at 100 mg/kg (Rattus norvegicus [2]) [%]	percent of rats showing catalepsy at 100 mg/kg (Rattus norvegicus [4]) [%]	inhibition in vivo at 100 mg/kg (Mus musculus [5]) [%]	ED50 (Mus musculus [6]) [mg/kg]	ED50 (Mus musculus [7]) [mg/kg]	other results
Oc1nc(-c2ccc(F)cc2)c(CCN2CCN(c3cc(Cl)c(Cl)c(Cl)c3)CC2)o1	> 1000	0	0	0	–	–	inhibition in vivo at 100 mg/kg (Mus musculus [3]): 0%
Oc1nc(-c2ccc(F)cc2)c(CCN2CCN(c3ccc(Cl)cc3)CC2)o1	> 1000	0	0	0	200	–	–
Oc1nc(-c2ccc(F)cc2)c(CCN2CCN(c3ccccc3Cl)CC2)o1	> 1000	0	30	–	14.2	15	–
COc1ccc(N2CCN(CCc3oc(O)nc3-c3ccc(F)cc3)CC2)cc1	> 1000	0	0	0	–	–	inhibition in vivo at 100 mg/kg (Mus musculus [3]): 33%
O=c1oc(CCN2CCN(c3ccccc3)CC2)c(-c2ccc(F)cc2)n1Cc1ccccc1	1000	–	–	40	51	–	ED50 (Rattus norvegicus [8]): 200 mg/kg; inhibition in vivo at 200 mg/kg (Rattus norvegicus [9]): 0%
O=c1oc(CCN2CCN(c3ccccc3)CC2)c(-c2ccc(F)cc2)n1-c1ccccc1	> 1000	0	0	0	–	–	inhibition in vivo at 125 mg/kg (Mus musculus [10]): 0%
CCCCn1c(-c2ccc(F)cc2)c(CCN2CCN(c3ccccc3)CC2)oc1=O	750	–	–	–	16	15.4	inhibition in vivo at 150 mg/kg (Rattus norvegicus [11]): 0%; inhibition in vivo at 150 mg/kg (Rattus norvegicus [12]): 40%
Cc1cccc(N2CCN(CCc3oc(O)nc3-c3ccc(F)cc3)CC2)c1	> 1000	–	–	–	13.4	7.3	inhibition in vivo at 50 mg/kg (Rattus norvegicus [13]): 0%; inhibition in vivo at 50 mg/kg (Rattus norvegicus [14]): 0%
Oc1nc(-c2ccc(F)cc2)c(CCN2CCN(c3cccc(Cl)c3)CC2)o1	> 1000	–	0	–	58.5	54.1	ED50 (Rattus norvegicus [8]): 80 mg/kg
Oc1nc(-c2ccc(F)cc2)c(CCN2CCN(c3ccccc3)CC2)o1	> 2000	–	–	–	3.6	5.4	ED50 (Rattus norvegicus [15]): 87 mg/kg; ED50 (Rattus norvegicus [8]): 47.5 mg/kg
Cc1ccc(-c2nc(O)oc2CCN2CCN(c3ccccc3)CC2)cc1	400	0	0	–	6.4	2	–
Oc1nc(-c2ccc(F)cc2)c(CCN2CCN(c3ccccn3)CC2)o1	> 1000	–	0	0	38	–	inhibition in vivo at 200 mg/kg (Rattus norvegicus [16]): 30%
CCN(CC)CCn1c(-c2ccc(F)cc2)c(CCN2CCN(c3ccccc3)CC2)oc1=O	350	–	–	–	60	–	inhibition in vivo at 70 mg/kg (Rattus norvegicus [17]): 0%; ED50 (Rattus norvegicus [8]): 35 mg/kg
Oc1nc(-c2ccc(F)cc2)c(CCCN2CCN(c3ccccc3)CC2)o1	170	–	–	–	8	–	inhibition in vivo at 40 mg/kg (Rattus norvegicus [18]): 0%; inhibition in vivo at 10 mg/kg (Mus musculus [19]): 69%; inhibition in vivo at 40 mg/kg (Rattus norvegicus [20]): 0%
CNC(=O)n1c(-c2ccc(F)cc2)c(CCN2CCN(c3ccccc3)CC2)oc1=O	750	–	0	–	16.5	9.9	–
